16 molecules from ChEMBL document CHEMBL1147022, “Studies on synthesis and evaluation of quantitative structure-activity relationship of 10-methyl-6-oxo-5-arylazo-6,7-dihydro-5H-[1,3]azaphospholo[1,5-d][1,4]benzodiazepin-2-phospha-3-ethoxycarbonyl-1-phosphorus dichlorides” (2006) can be followed below.

Format in all cases: functional
Common to all, as to parameters: unit not given here

The test system of one assay is Escherichia coli. The experiment in a line: Antibacterial activity against Escherichia coli ATCC 445. The procedure, abridged:
(§1)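 Agar 2-fold serial dilution MIC on nutrient agar. Test compounds come from 1 mg/mL DMSO stocks. Inoculum is about 10⁷ CFU/mL bacterial suspension prepared from broth cultures. Plates are run in triplicate and incubated at 37 °C for 16–47 h. Ampicillin trihydrate is the reference drug, tested under the same conditions.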

The next assay deals with Bacillus subtilis. The experiment in a line: Antibacterial activity against Bacillus subtilis ATCC 6633. The procedure, abridged: as §1
The next assay concerns Aspergillus niger. Description: Antifungal activity against Aspergillus niger ATCC 16404. In short, it runs like this:
(§2)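 Fungal MIC by standard 2-fold serial dilution in Sabouraud dextrose agar, using compounds diluted from 1 mg/mL DMSO stocks. Plates receive about 10⁶ CFU/mL fungal suspension made from broth cultures, in triplicate, and are kept at 37 °C for 48–72 h. Clotrimazole is the reference drug.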

The subject of a further assay is Candida albicans. Description: Antifungal activity against Candida albicans ATCC 10231. The procedure, abridged: as §2

Each structure is given as a SMILES string.

Consider `CCOC(=O)c1pc(P(Cl)Cl)c2n1[C@@H](N=Nc1ccc(OC)cc1)C(=O)Nc1ccc(C)cc1-2` (stereo partly drawn), for which the “-Log MIC” value came to 4.26 with Escherichia coli, 4.29 in the assay on Bacillus subtilis, 4.39 in the assay on Aspergillus niger and 4.24 in the assay on Candida albicans.
In the case of `CCOC(=O)c1pc(P(Cl)Cl)c2n1[C@@H](N=Nc1cccc(OCC)c1)C(=O)Nc1ccc(C)cc1-2` (stereo partly drawn), the “-Log MIC” value in the assay on Escherichia coli came to 5.04; in the assay with Bacillus subtilis, 4.96; with Aspergillus niger it was 4.89; with Candida albicans, 4.78.
As for `CCOC(=O)c1pc(P(Cl)Cl)c2n1[C@@H](N=Nc1ccc([N+](=O)[O-])cc1)C(=O)Nc1ccc(C)cc1-2` (stereo partly drawn), the “-Log MIC” value was 4.61 in the assay on Escherichia coli, 4.52 in the assay on Bacillus subtilis, 4.45 in the assay with Aspergillus niger and 4.32 in the assay with Candida albicans.
The like results for `CCOC(=O)c1pc(P(Cl)Cl)c2n1[C@@H](N=Nc1ccc(C)cc1)C(=O)Nc1ccc(C)cc1-2` (stereo partly drawn) were, in that order, 4.17, 4.22, 4.22 and 4.09.
Regarding `CCOC(=O)c1pc(P(Cl)Cl)c2n1[C@@H](N=Nc1cccc(O)c1)C(=O)Nc1ccc(C)cc1-2` (stereo partly drawn), the “-Log MIC” value with Escherichia coli was 4.2; in the assay with Bacillus subtilis it was 4.22; in the assay with Aspergillus niger it was 4.25; with Candida albicans it was 4.11.
As to `CCOC(=O)c1pc(P(Cl)Cl)c2n1[C@@H](N=Nc1ccc(O)cc1)C(=O)Nc1ccc(C)cc1-2` (stereo partly drawn), the “-Log MIC” value in the assay with Escherichia coli came to 4.11; in the assay on Bacillus subtilis, 4.17; in the assay with Aspergillus niger, 4.18; with Candida albicans, 4.06.
In the case of `CCOC(=O)c1pc(P(Cl)Cl)c2n1[C@@H](N=Nc1cccc([N+](=O)[O-])c1)C(=O)Nc1ccc(C)cc1-2` (stereo partly drawn), the “-Log MIC” value amounted to 4.55 with Bacillus subtilis, 4.56 in the assay on Aspergillus niger and 4.5 with Candida albicans.
With `CCOC(=O)c1pc(P(Cl)Cl)c2n1[C@@H](N=Nc1ccc(OCC)cc1)C(=O)Nc1ccc(C)cc1-2` (stereo partly drawn), the “-Log MIC” value was found to be 4.74 with Escherichia coli, 4.83 in the assay on Bacillus subtilis, 4.74 in the assay on Aspergillus niger and 4.59 with Candida albicans.
For the molecule `CCOC(=O)c1pc(P(Cl)Cl)c2n1[C@@H](N=Nc1ccc(Cl)cc1)C(=O)Nc1ccc(C)cc1-2` (stereo partly drawn), the “-Log MIC” value in the assay on Escherichia coli is on record as 4.39; with Bacillus subtilis, 4.41; in the assay on Aspergillus niger, 4.51; with Candida albicans, 4.36.
With `CCOC(=O)c1pc(P(Cl)Cl)c2n1[C@@H](N=Nc1cccc(C(=O)O)c1)C(=O)Nc1ccc(C)cc1-2` (stereo partly drawn), the “-Log MIC” value in the assay on Escherichia coli was 4.36; in the assay on Bacillus subtilis, 4.37; with Aspergillus niger, 4.48; in the assay on Candida albicans, 4.32.
Taken in the same sequence, the figures for `CCOC(=O)c1pc(P(Cl)Cl)c2n1[C@@H](N=Nc1cccc(C)c1)C(=O)Nc1ccc(C)cc1-2` (stereo partly drawn) were 4.22, 4.25, 4.31 and 4.17.
For the molecule `CCOC(=O)c1pc(P(Cl)Cl)c2n1[C@@H](N=Nc1cccc(CC)c1)C(=O)Nc1ccc(C)cc1-2` (stereo partly drawn), the “-Log MIC” value in the assay on Escherichia coli was 4.88; with Bacillus subtilis, 4.68; in the assay on Aspergillus niger, 4.82; with Candida albicans, 4.61.
For `CCOC(=O)c1pc(P(Cl)Cl)c2n1[C@@H](N=Nc1cccc(OC)c1)C(=O)Nc1ccc(C)cc1-2` (stereo partly drawn), the “-Log MIC” value in the assay on Escherichia coli is reported as 4.3; with Bacillus subtilis it was 4.28; with Aspergillus niger it was 4.56; with Candida albicans, 4.39.
The like results for `CCOC(=O)c1pc(P(Cl)Cl)c2n1[C@@H](N=Nc1ccc(CC)cc1)C(=O)Nc1ccc(C)cc1-2` (stereo partly drawn) were, in that order, 4.58, 4.64, 4.64 and 4.52.
Taken in the same sequence, the figures for `CCOC(=O)c1pc(P(Cl)Cl)c2n1[C@@H](N=Nc1cccc(Cl)c1)C(=O)Nc1ccc(C)cc1-2` (stereo partly drawn) were 4.54, 4.46, 4.68 and 4.47.
For `CCOC(=O)c1pc(P(Cl)Cl)c2n1[C@@H](N=Nc1ccccc1)C(=O)Nc1ccc(C)cc1-2` (stereo partly drawn), the “-Log MIC” value with Escherichia coli is listed as 4.05; in the assay with Bacillus subtilis, 4.05; in the assay with Aspergillus niger, 4.12; in the assay on Candida albicans, 4.1.
